Experimental data from the RNAGym collection of RNA variant scans (doi:10.1126/science.aae0568).
Variants at the floor of the assay were thinned out.

B1: tRNA (parent)
chain: GUUCCGUUGGCGUAAUGGUAACGCGUCUCCCUCCUAAGGAGAAGACUGCGGGUUCGAGUCCCGUACGGAACG

Variants of: B1
Assay: yeast fitness relative to wild type (ratio to wild type); higher = fitter; tRNA-Arg(CCU), competitive growth, 37 C, YPD
Outline: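 The tRNA-Arg(CCU) gene variants were made by chemical synthesis with a 3% per-site mutation rate at 69 sites and inserted at the native genomic locus of Saccharomyces cerevisiae. After pooling, the strains were competed in YPD at 37°C for 24 hours in six parallel replicates. Gene amplicons from the start population and each end population were read by 100-nucleotide paired-end sequencing, and Darwinian fitness relative to wild type was taken from genotype frequency changes. Genotypes needed ≥ 100 starting reads, and estimates < 0.5 were set to 0.5.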

Going from G12A C55A to G12A C24A U64C, the yeast fitness rises from 0.6 to 0.682.

G12A A15G C27A and G12A A14C A20C A42G G44A cannot be ordered by yeast fitness: at most 0.5 for the first, at most 0.5 for the second.

Compared with G12C A14C G56C G58C, G12A A45U is higher in yeast fitness: at most 0.5 for the first, 1.03 for the second.

First: G12A A45G
Second: C11U U28A A69C
The yeast fitness of the first is higher: 0.953 for the first, 0.58 for the second.

Compared with G12C A15G C29U A42U U47C C62U, G12A A43G G48C is higher in yeast fitness: at most 0.5 for the first, 0.568 for the second.

G12A G41A G50A and G12A A21G C34U C62A A69U cannot be ordered by yeast fitness: at most 0.5 for the first, at most 0.5 for the second.

Going from G12A C31U G52A G56C to C11U U28A, the yeast fitness rises from 0.569 to 0.682.

C11U U35A G56C and C11U U19A A42G U59A C60U cannot be ordered by yeast fitness: at most 0.5 for the first, at most 0.5 for the second.

First: G12A A15G G25C C30G G67C
Second: C11U U47C A57G A69U
The yeast fitness of the first is lower: at most 0.5 for the first, 0.565 for the second.

Compared with G12A A42U C61G, C11U U35C A42G is lower in yeast fitness: 0.505 for the first, at most 0.5 for the second.

Compared with G12A C49U G58A, C11U U26G G67C is lower in yeast fitness: 0.7 for the first, at most 0.5 for the second.

Going from G12A C30G A40C to G12A U35A A45C, the yeast fitness rises from at most 0.5 to 0.528.

First: C11U U26C U47A
Second: C11U U26C U47C
The yeast fitness of the first is lower: 0.555 for the first, 0.799 for the second.

G12A G17C C46U and G12A A20G A21G C22G cannot be ordered by yeast fitness: at most 0.5 for the first, at most 0.5 for the second.

Going from C11U U28C G44C to G12A C31U C61G, the yeast fitness falls from 0.557 to 0.543.

First: G12A C22U A57U
Second: G12A U59C
The yeast fitness of the first is lower: at most 0.5 for the first, 0.993 for the second.

Compared with G12A G23A U28G G56C A65U, G12A A15U C24U G44C G52C A69U is lower in yeast fitness: 0.762 for the first, at most 0.5 for the second.

Going from G12C A14C U26C A40G C66U A69U to G12A A42C, the yeast fitness rises from 0.598 to 0.89.

Compared with G12A A42U, G12C A14C A20U A21U C33A G48A C62U is lower in yeast fitness: 0.856 for the first, at most 0.5 for the second.

G12A A14G C24G C31U C55A and G12A A42C G50C cannot be ordered by yeast fitness: at most 0.5 for the first, at most 0.5 for the second.

First: G12A C29A
Second: G12A C29G
The yeast fitness of the first is higher: 0.652 for the first, 0.61 for the second.

First: G12A U26C C27U C33A A45C C62G A69U
Second: G12A C22G A43G C55A
The yeast fitness of the first is higher: 0.553 for the first, at most 0.5 for the second.

First: G12A G48A A57G G68C
Second: G12A G56A
The yeast fitness of the first is lower: 0.569 for the first, 0.975 for the second.

C11U U26A A36U A65U and G12A C33G A36C A37G G44A cannot be ordered by yeast fitness: at most 0.5 for the first, at most 0.5 for the second.

First: C11U U28C C29G C60A
Second: C11U U35C A70G
The yeast fitness of the first is lower: at most 0.5 for the first, 0.641 for the second.

Going from G12A U26A C31U G48A to G12A U19G U35C A40U, the yeast fitness falls from 0.711 to 0.521.

Compared with G12A C24G A40C A43C C46U G56A G68C A69U, C11U U19A A43U A65U is higher in yeast fitness: at most 0.5 for the first, 0.53 for the second.

G12A U32C A43C A65U and G12A A15U C22A U26A C33G G38C G41C A43C U47G G67C cannot be ordered by yeast fitness: at most 0.5 for the first, at most 0.5 for the second.

Going from G12A G25A U32C to G12A C46A, the yeast fitness rises from 0.749 to 1.05.

Going from C11U U47A to C11U U19G A69U, the yeast fitness falls from 0.808 to 0.782.

C11U U16C C33A U53C C66G G67U and G12A U19C G23A U32C A43C G48C U64C cannot be ordered by yeast fitness: at most 0.5 for the first, at most 0.5 for the second.

G12A C34A G51U G58A G63U and G12A A42G C66G G67C cannot be ordered by yeast fitness: at most 0.5 for the first, at most 0.5 for the second.

Going from G12A C29A C60U to G12A U13G U19C A21G C49U G52A U59G, the yeast fitness rises from at most 0.5 to 0.525.

Going from G12A U19A G41A A42G G58U G63C to G12A G58C G63A, the yeast fitness rises from at most 0.5 to 0.615.

First: G12A U64C
Second: G12A C24U C55G A70U
The yeast fitness of the first is higher: 0.921 for the first, 0.531 for the second.

G12A U16C C55G A65C and G12A C24U A65U G68A cannot be ordered by yeast fitness: at most 0.5 for the first, at most 0.5 for the second.

Compared with G12A G41A C60G A65G, G12A C30U C46G is lower in yeast fitness: 0.559 for the first, at most 0.5 for the second.

C11U U19C C22G G25C C33U G39C C62G and G12A U32C A40C G51A cannot be ordered by yeast fitness: at most 0.5 for the first, at most 0.5 for the second.

Going from G12A A20G G48A to G12A U13C U26C G51A, the yeast fitness falls from 0.63 to at most 0.5.

Compared with C11U U59A C60U, G12A G63C is higher in yeast fitness: 0.543 for the first, 0.704 for the second.

C11U U16A C55A and G12A C33U C46A C55G cannot be ordered by yeast fitness: at most 0.5 for the first, at most 0.5 for the second.

Going from C11U U16A U64A to G12A C30U U32G A36U G39C G50C, the yeast fitness falls from 0.514 to at most 0.5.

Going from G12A U26A C31G to G12A C61A G67A, the yeast fitness falls from 0.541 to at most 0.5.

Compared with G12A C46U C62U, G12A G39A G68A is lower in yeast fitness: 0.732 for the first, 0.528 for the second.

C11U U26G C30A A43C U53C C66U A70C and C11U U32G U53A C55U C61U cannot be ordered by yeast fitness: at most 0.5 for the first, at most 0.5 for the second.

Going from G12A U35C C66U to G12A U19C C34G C66U A69U, the yeast fitness falls from 0.614 to 0.59.

First: C11U U53A C62A
Second: G12A U13G C61U G67C
The yeast fitness of the first is lower: at most 0.5 for the first, 0.678 for the second.

First: G12A G25C
Second: G12A A15G C29G G48A C62U C66U
The yeast fitness of the first is higher: 0.961 for the first, at most 0.5 for the second.

First: G12A C46G A70G
Second: C11U U19G A65C
The yeast fitness of the first is higher: 0.703 for the first, 0.696 for the second.

Going from G12A U13C C27G C31U C34A to G12A C31U, the yeast fitness rises from at most 0.5 to 0.919.

Going from G12A G25A G68C to G12C A14G C22U U54C C61U, the yeast fitness falls from 0.645 to at most 0.5.

Going from G12A G41A G51C to G12A U16G C49U G63A, the yeast fitness rises from at most 0.5 to 0.705.

First: C11U U16C U19C
Second: G12A C24G U26G G39C C49G A65G
The yeast fitness of the first is higher: 0.929 for the first, at most 0.5 for the second.

Compared with G12A A14G, G12A G18C C29U is lower in yeast fitness: 0.958 for the first, 0.599 for the second.

G12A A21C G23A C46G U53C and C11U U32A C34U cannot be ordered by yeast fitness: at most 0.5 for the first, at most 0.5 for the second.

First: G12C A20C
Second: G12A C30U U47A G67C
The yeast fitness of the first is higher: 0.699 for the first, at most 0.5 for the second.

C11U U26A C60A and G12C A14G G25A G41C G67A cannot be ordered by yeast fitness: at most 0.5 for the first, at most 0.5 for the second.

C11U U28C G44C A69C A70C and G12A U13G U19C A21G G52A U59G cannot be ordered by yeast fitness: at most 0.5 for the first, at most 0.5 for the second.

Going from G12A C27G G50A to G12C A14G, the yeast fitness rises from at most 0.5 to 0.793.

First: G12A U13A G67U
Second: G12A C30U A40U C49A G56A A57U
The yeast fitness of the first is higher: 0.537 for the first, at most 0.5 for the second.

C11U U35C U64A and G12A A21C C31U cannot be ordered by yeast fitness: at most 0.5 for the first, at most 0.5 for the second.

Compared with G12A C61A, G12A C61U is higher in yeast fitness: 0.659 for the first, 0.924 for the second.

G12C A20C C27G A45G C66A and G12A C24G C29A cannot be ordered by yeast fitness: at most 0.5 for the first, at most 0.5 for the second.

Going from G12A G50U to G12A G50C, the yeast fitness falls from 0.842 to 0.757.

Compared with G12A U47G U53A C60A, G12A A20C U28C is higher in yeast fitness: at most 0.5 for the first, 0.664 for the second.

G12A C49A G68A and C11U U26G U32A A43C U53C A70U cannot be ordered by yeast fitness: at most 0.5 for the first, at most 0.5 for the second.

Compared with G12A A21G A40U G67U, G12A C27U C30G C55U A57C is higher in yeast fitness: at most 0.5 for the first, 0.547 for the second.

G12A C34U A37U G41A C55U A69C and C11U U28A C62G cannot be ordered by yeast fitness: at most 0.5 for the first, at most 0.5 for the second.

G12A C22A C24A and G12A A15U C24U G44C G52C cannot be ordered by yeast fitness: at most 0.5 for the first, at most 0.5 for the second.

C11U U16C U26C A45C C46U and G12A G52C C55U A65U cannot be ordered by yeast fitness: at most 0.5 for the first, at most 0.5 for the second.

Compared with G12A A40U A45G C60A, C11U U28C A45U is higher in yeast fitness: at most 0.5 for the first, 0.742 for the second.

Compared with G12A U26A C46U, G12A C24U C27A is higher in yeast fitness: 0.543 for the first, 0.575 for the second.

Going from G12A C29G C66U to G12C A15U C24A C61U, the yeast fitness falls from 0.574 to at most 0.5.

G12A U16C C27A A70C and G12A G17C G58A A70G cannot be ordered by yeast fitness: at most 0.5 for the first, at most 0.5 for the second.

Going from C11U U19G C27U C29G to G12A C31U U53A U54G G58C C62U, the yeast fitness rises from at most 0.5 to 0.635.

First: G12A G48C U54A
Second: G12A A14G A15G C27U G38A G68C
The yeast fitness of the first is higher: 0.59 for the first, at most 0.5 for the second.

First: G12A U19G A20G U35C A40U
Second: G12A U16G G48A G68A
The yeast fitness of the first is lower: at most 0.5 for the first, 0.705 for the second.

Going from G12A A15G C24A A36U C61U G67U to G12A A37U A42C, the yeast fitness falls from 0.761 to 0.559.

C11U U16C U28C A43C and G12A A20G U26C C31G C33U A42U G67C cannot be ordered by yeast fitness: at most 0.5 for the first, at most 0.5 for the second.

Compared with G12A A20C A65U, C11U U64G is higher in yeast fitness: 0.57 for the first, 0.739 for the second.

G12A G51C C62A and G12A C29A A65U cannot be ordered by yeast fitness: at most 0.5 for the first, at most 0.5 for the second.

First: G12A U28A A40U
Second: G12A C24U G25A C30U C46A
The yeast fitness of the first is higher: 0.647 for the first, 0.571 for the second.

First: G12A A20G U28A C55A G56A
Second: G12A C33U G39C C66G
The yeast fitness of the first is higher: 0.537 for the first, at most 0.5 for the second.

With G12A A14U C66A A70G the yeast fitness was at most 0.5.
